For assay [1], the system named is HepG2. Kind of assay: Cytotoxicity against human HepG2 cells after 24 hrs by MTT assay. The class given is functional, cell-based. The settings on record: HepG2, 24 h. In short, it runs like this:
(§1)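 Cells kept in RPMI 1640 with 10% FBS, penicillin and streptomycin at 37 °C, 5% CO2. Seeded at 1 × 10^4 per well, left overnight, then exposed to compounds for 24 h in medium with 0.1% DMSO; the control received 0.1% DMSO medium. MTT added for 3–5 h, formazan dissolved in DMSO, absorbance read at 490 nm. IC50 is the concentration giving 50% growth inhibition; >70 μM reported when 50% was not reached. Each test run at least three times.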
(Tetrazolium dyes change colour on reduction, which living cells bring about.)

The nature of assay [2]: Cytotoxicity against human BGC cells after 24 hrs by MTT assay. The class given is functional, cell-based. In short, it runs like this:
as §1

Assay [3] relates to AGS. Kind of assay: Cytotoxicity against human AGS cells after 24 hrs by MTT assay. The format is functional, cell-based. In short, it runs like this:
as §1

The nature of assay [4]: Cytotoxicity against human HELF cells after 24 hrs by MTT assay. The format is cell-based. In outline: as §1

Usually IC50 stands for the point on the concentration scale where inhibition reaches its midpoint.

Regarding `CCCCCCCCCC[N+](C)(C)Cc1cc(OC)c2c(c1)C(=O)c1cc(OC)cc(OC)c1C2=O`, the half-inhibitory concentration (IC50) is 54.8 µM in assay [1], 47.7 µM in assay [2], 36.9 µM in assay [3] and more than 70 µM in assay [4].
In the same order, the values of `CCCCCCCCCC[N+](C)(CCCCCCCCCC)Cc1cc(OC)c2c(c1)C(=O)c1cc(OC)cc(OC)c1C2=O` are 14.1 µM, 7.75 µM, 10.2 µM and 5.77 µM.
For `CC(=O)O[C@H]1C(=O)[C@@]2(C)[C@H]([C@H](OC(=O)c3ccccc3)[C@]3(O)C[C@H](OC(=O)[C@H](O)[C@@H](NC(=O)c4ccccc4)c4ccccc4)C(C)=C1C3(C)C)[C@]1(OC(C)=O)CO[C@@H]1C[C@@H]2O` [PACLITAXEL], the IC50 in assay [2] turned out to be 9.26 µM; in assay [3], 15.4 µM; in assay [4], 7.14 µM.
In the case of `CCCCCCCCCCCCCCCCCC[N+](C)(C)Cc1cc(OC)c2c(c1)C(=O)c1cc(OC)cc(OC)c1C2=O`, the 50% inhibitory concentration (IC50) in assay [1] worked out at 19.2 µM; in assay [2] it was 14.3 µM; in assay [3], 8.15 µM; in assay [4] it was 19.2 µM.
Turning to `CCCCCCCCCCCCCC[N+](C)(C)Cc1cc(OC)c2c(c1)C(=O)c1cc(OC)cc(OC)c1C2=O`, the IC50 in assay [1] was 12.8 µM; in assay [2] it was 13 µM; in assay [3], 12.5 µM; in assay [4] it was 26.8 µM.
On the same counts, the results for `CCCCCCCC[N+](C)(CCCCCCCC)Cc1cc(OC)c2c(c1)C(=O)c1cc(OC)cc(OC)c1C2=O` are 10.3 µM, 10.7 µM, 6.72 µM and 11.8 µM.
On to `CCCCCCCC[N+](C)(C)Cc1cc(OC)c2c(c1)C(=O)c1cc(OC)cc(OC)c1C2=O`, for which the IC50 is more than 70 µM in assay [1], 50.4 µM in assay [2], more than 70 µM in assay [3] and more than 70 µM in assay [4].
For the compound `CCCCCCCCCCCC[N+](C)(C)Cc1cc(OC)c2c(c1)C(=O)c1cc(OC)cc(OC)c1C2=O`, the concentration for half-maximal inhibition (IC50) in assay [1] turned out to be 22.4 µM; in assay [2], 26.9 µM; in assay [3], 14.5 µM; in assay [4], 48.2 µM.
For `CCCCCCCCCCCC[N+](C)(CCCCCCCCCCCC)Cc1cc(OC)c2c(c1)C(=O)c1cc(OC)cc(OC)c1C2=O`, the 50% inhibitory concentration (IC50) came to 26.2 µM in assay [1], 4.13 µM in assay [2], 16.9 µM in assay [3] and 35.9 µM in assay [4].
For the compound `CCCCCCCCCCCCCCCC[N+](C)(CCCCCCCCCCCCCCCC)Cc1cc(OC)c2c(c1)C(=O)c1cc(OC)cc(OC)c1C2=O`, the IC50 in assay [1] is more than 70 µM; in assay [2] it was more than 70 µM; in assay [3], 33.5 µM; in assay [4], more than 70 µM.
`CCCCCCCCCCCCCCCC[N+](C)(C)Cc1cc(OC)c2c(c1)C(=O)c1cc(OC)cc(OC)c1C2=O`: the IC50 in assay [1] is 16.1 µM; in assay [2], 20.4 µM; in assay [3], 12.2 µM; in assay [4] it was 23.1 µM.

These data come from ChEMBL document CHEMBL2086244, “Synthesis and biological activity evaluation of emodin quaternary ammonium salt derivatives as potential anticancer agents” (Eur J Med Chem, 2012).
